Laboratory results published in ChEMBL document CHEMBL1151279, “Sesquiterpenoids and norsesquiterpenoids from the Formosan soft coral Lemnalia laevis” (2005).
Values after ≈ are worked out from the molar mass of the structure shown.

Experiments:
P388 = experiment: Cytotoxicity against mouse P388 cells; format: functional; settings: read-out: ED50 (the source's name)
In short: (§1)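 Cytotoxicity assay run as previously described, with test compounds at three concentrations (50, 5 and 0.5 µg/mL). HT29 cells are human colon adenocarcinoma. P-388 cells are mouse lymphocytic leukemia, supplied by J. M. Pezzuto.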

HT-29 = experiment: Cytotoxicity against human HT-29 cells; format: functional; settings: read-out: ED50 (the source's name); in short: as §1

| Structure (SMILES) | EC50 (P388) [µg/mL] | EC50 (HT-29) [µg/mL] |
| --- | --- | --- |
| C[C@H]1CCC=C2CCC(C(C)(O)CO)=C[C@@]21C (some centres not stated) | 0.21 (≈ 0.888 µM) | 0.33 (≈ 1.4 µM) |
| CC(=O)[C@@H]1C(=O)CC[C@]23O[C@H]2[C@H](O)C[C@H](C)[C@@]13C | > 5 | > 5 |
| CC(=O)O[C@@H]1C(=O)CCC2=CC(=O)C[C@H](C)[C@@]2(C)/C=C\1C (single isomer, unassigned) [LAEVINONE A] | > 5 | > 5 |
| CC(=O)[C@H]1[C@@H](OC=O)CCC2=C[C@@H](O)C[C@H](C)[C@]21C [LAEVINOL A] | > 5 | > 5 |
| CC(=O)[C@H]1[C@@H](O)CCC2=C[C@@H](O)C[C@H](C)[C@]21C [LAEVINOL B] | > 5 | > 5 |
| CC(=O)[C@H]1[C@H](O)CCC2=C[C@@H](O)C[C@H](C)[C@]21C [LAEVINOL C] | > 5 | > 5 |
| CC(=O)[C@H]1[C@@H](O)CCC2=C[C@H](O)C[C@H](C)[C@]21C [LAEVINOL D] | > 5 | > 5 |
| CC(=O)[C@H]1C(=O)CCC2=C[C@@H](O)C[C@H](C)[C@]21C [LAEVINOL E] | > 5 | > 5 |
| CC(=O)[C@H]1[C@H](O)CC[C@]23O[C@H]2[C@@H](O)C[C@H](C)[C@@]13C [LAEVINOL F] | > 5 | > 5 |
| CC(=O)[C@H]1[C@H](O)CC[C@]23O[C@H]2[C@H](O)C[C@H](C)[C@@]13C [LAEVINOL G] | > 5 | > 5 |
| CC(=O)[C@H]1[C@H](O)CC[C@]23O[C@H]2CC[C@H](C)[C@@]13C [LAEVINOL H] | > 5 | > 5 |
